Test results published in ChEMBL document CHEMBL4842397, “Macrocyclization as a Source of Desired Polypharmacology. Discovery of Triple PI3K/mTOR/PIM Inhibitors” (ACS Med Chem Lett, 2021).

Tests used:
[1] = target: Phosphatidylinositol 4,5-bisphosphate 3-kinase catalytic subunit alpha isoform (Homo sapiens, UniProt P42336); assay: Inhibition of PI3Kalpha (unknown origin) by ADP-Glo assay
[2] = target: Serine/threonine-protein kinase pim-1 (Homo sapiens, UniProt P11309); assay: Inhibition of human PIM1 using ARKRRRHPSGPPTA as substrate measured after 1.5 hrs by ADP hunter plus assay
[3] = target: Serine/threonine-protein kinase mTOR (Homo sapiens, UniProt P42345); assay: Inhibition of mTOR (unknown origin) by LanthaScreen assay
[4] = target: PI3-kinase p110-delta/p85-alpha (Homo sapiens, UniProt O00329); assay: Inhibition of human PI3K p110delta/p85alpha by HTRF assay; format: protein-complex assay
Procedure, shortened: (§1)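 Ki from an HTRF assay on each PI3K isoform, reported in nM as the average of two independent experiments.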

[5] = target: Serine/threonine-protein kinase PIM (Homo sapiens, UniProt P11309+Q9P1W9+Q86V86); assay: Inhibition of PIM in human MV4-11 cells assessed as BAD phosphorylation at Ser112 measured after over night incubation by lotting based cellular assay; format: cell-based
[6] = Clearance in BALB/c mouse at 0.7 mg/kg, iv; format: ADME, organism-based; conditions: in vivo
Procedure, shortened: (§2)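 Preliminary single-dose pharmacokinetics in BALB-C mice, given I.V. or P.O. Units: AUC h.ng/mL, T1/2 h, Cl L/h/kg, Vd L/kg, Cmax ng/mL, Tmax h. Bioavailability is the absorbed fraction at the doses tested.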

[7] = target: Serine/threonine-protein kinase pim-2 (Homo sapiens, UniProt Q9P1W9); assay: Inhibition of PIM2 (unknown origin) using ARKRRRHPSGPPTA as peptide substrate by ADP Hunter Plus assay
PI3K/mTOR (Homo sapiens) = assay: Inhibition of PI3K/mTOR in human MV4-11 cells assessed as Akt phosphorylation at Ser473 measured after over night incubation by lotting based cellular assay
[8] = target: PI3-kinase p110-alpha/p85-alpha (Homo sapiens, UniProt P42336); assay: Inhibition of human PI3K p110alpha/p85alpha by HTRF assay; format: protein-complex assay; procedure, shortened: as §1
[9] = Tmax in BALB/c mouse at 5 mg/kg, po; format: ADME, organism-based; conditions: in vivo; procedure, shortened: as §2
[10] = target: Phosphatidylinositol 4,5-bisphosphate 3-kinase catalytic subunit gamma isoform (Homo sapiens, UniProt P48736); assay: Inhibition of human PI3Kgamma by HTRF assay; procedure, shortened: as §1
[11] = target: Voltage-gated inwardly rectifying potassium channel KCNH2 (Homo sapiens, UniProt Q12809); assay: Inhibition of human ERG at < 30 uM
[12] = Oral bioavailability in BALB/c mouse at 5 mg/kg; format: ADME, organism-based; conditions: in vivo; procedure, shortened: as §2
[13] = Half life in BALB/c mouse at 5 mg/kg, po; format: ADME, organism-based; conditions: in vivo; procedure, shortened: as §2
[14] = Volume of distribution at steady state in BALB/c mouse at 0.7 mg/kg, iv; format: ADME, organism-based; conditions: in vivo, read-out: Vdss; procedure, shortened: as §2
[15] = Microsomal stability in human liver microsomes incubated for 30 mins by LC-MS/MS analysis; format: ADME, Microsome; conditions: read-out: Stabilty
[16] = Half life in BALB/c mouse at 0.7 mg/kg, iv; format: ADME, organism-based; conditions: in vivo; procedure, shortened: as §2
[17] = Cmax in BALB/c mouse at 5 mg/kg, po; format: ADME, organism-based; set-up: route oral, dose 5 mg/kg; conditions: in vivo; procedure, shortened: as §2
PI3K p110 beta/p85 alpha = PI3K p110 beta/p85 alpha (Homo sapiens, UniProt P42338); assay: Inhibition of human PI3K p110beta/p85alpha by HTRF assay; format: protein-complex assay; procedure, shortened: as §1
[18] = target: Serine/threonine-protein kinase pim-3 (Homo sapiens, UniProt Q86V86); assay: Inhibition of PIM3 (unknown origin) using ARKRRRHPSGPPTA as peptide substrate by ADP Hunter Plus assay
[19] = AUClast in BALB/c mouse at 0.7 mg/kg, iv; format: ADME, organism-based; set-up: route intravenous, time 0 - last, dose 0.7 mg/kg; conditions: in vivo; procedure, shortened: as §2
[20] = AUClast in BALB/c mouse at 5 mg/kg, po; format: ADME, organism-based; set-up: route oral, time 0 - last, dose 5 mg/kg; conditions: in vivo; procedure, shortened: as §2
[21] = AUClast in BALB/c mouse at 1 mg/kg, iv; format: ADME, organism-based; set-up: route intravenous, time 0 - last, dose 1 mg/kg; conditions: in vivo; procedure, shortened: as §2
[22] = Microsomal stability in mouse liver microsomes incubated for 30 mins by LC-MS/MS analysis; format: ADME, Microsome; conditions: read-out: Stabilty
[23] = Half life in BALB/c mouse at 10 mg/kg, po; format: ADME, organism-based; conditions: in vivo; procedure, shortened: as §2
[24] = Volume of distribution at steady state in BALB/c mouse at 1 mg/kg, iv; format: ADME, organism-based; conditions: in vivo; procedure, shortened: as §2
[25] = Microsomal stability in rat liver microsomes incubated for 30 mins by LC-MS/MS analysis; format: ADME, Microsome; conditions: read-out: Stabilty
[26] = AUClast in BALB/c mouse at 10 mg/kg, po; format: ADME, organism-based; set-up: time 0 - last, route oral, dose 10 mg/kg; conditions: in vivo; procedure, shortened: as §2
[27] = Clearance in BALB/c mouse at 1 mg/kg, iv; format: ADME, organism-based; conditions: in vivo; procedure, shortened: as §2
[28] = Tmax in BALB/c mouse at 10 mg/kg, po; format: ADME, organism-based; conditions: in vivo; procedure, shortened: as §2
[29] = Oral bioavailability in BALB/c mouse at 10 mg/kg; format: ADME, organism-based; conditions: in vivo; procedure, shortened: as §2
[30] = Half life in BALB/c mouse at 1 mg/kg, iv; format: ADME, organism-based; conditions: in vivo; procedure, shortened: as §2
Cytochrome P450 2C9 = Cytochrome P450 2C9 (Homo sapiens, UniProt P11712); assay: Inhibition of CYP2C9 (unknown origin); format: ADME

Serine/threonine-protein kinase pim-1, sequence (P11309 whole entry): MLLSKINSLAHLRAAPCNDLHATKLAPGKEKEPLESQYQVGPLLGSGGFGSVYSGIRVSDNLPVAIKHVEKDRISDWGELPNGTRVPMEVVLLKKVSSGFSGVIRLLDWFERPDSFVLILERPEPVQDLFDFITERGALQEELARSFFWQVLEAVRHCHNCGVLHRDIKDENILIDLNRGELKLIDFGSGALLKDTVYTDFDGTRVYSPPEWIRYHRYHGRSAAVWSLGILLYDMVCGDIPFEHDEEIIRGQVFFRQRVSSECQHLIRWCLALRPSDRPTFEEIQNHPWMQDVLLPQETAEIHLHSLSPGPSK
Phosphatidylinositol 4,5-bisphosphate 3-kinase catalytic subunit alpha isoform, sequence (P42336 whole entry, canonical isoform): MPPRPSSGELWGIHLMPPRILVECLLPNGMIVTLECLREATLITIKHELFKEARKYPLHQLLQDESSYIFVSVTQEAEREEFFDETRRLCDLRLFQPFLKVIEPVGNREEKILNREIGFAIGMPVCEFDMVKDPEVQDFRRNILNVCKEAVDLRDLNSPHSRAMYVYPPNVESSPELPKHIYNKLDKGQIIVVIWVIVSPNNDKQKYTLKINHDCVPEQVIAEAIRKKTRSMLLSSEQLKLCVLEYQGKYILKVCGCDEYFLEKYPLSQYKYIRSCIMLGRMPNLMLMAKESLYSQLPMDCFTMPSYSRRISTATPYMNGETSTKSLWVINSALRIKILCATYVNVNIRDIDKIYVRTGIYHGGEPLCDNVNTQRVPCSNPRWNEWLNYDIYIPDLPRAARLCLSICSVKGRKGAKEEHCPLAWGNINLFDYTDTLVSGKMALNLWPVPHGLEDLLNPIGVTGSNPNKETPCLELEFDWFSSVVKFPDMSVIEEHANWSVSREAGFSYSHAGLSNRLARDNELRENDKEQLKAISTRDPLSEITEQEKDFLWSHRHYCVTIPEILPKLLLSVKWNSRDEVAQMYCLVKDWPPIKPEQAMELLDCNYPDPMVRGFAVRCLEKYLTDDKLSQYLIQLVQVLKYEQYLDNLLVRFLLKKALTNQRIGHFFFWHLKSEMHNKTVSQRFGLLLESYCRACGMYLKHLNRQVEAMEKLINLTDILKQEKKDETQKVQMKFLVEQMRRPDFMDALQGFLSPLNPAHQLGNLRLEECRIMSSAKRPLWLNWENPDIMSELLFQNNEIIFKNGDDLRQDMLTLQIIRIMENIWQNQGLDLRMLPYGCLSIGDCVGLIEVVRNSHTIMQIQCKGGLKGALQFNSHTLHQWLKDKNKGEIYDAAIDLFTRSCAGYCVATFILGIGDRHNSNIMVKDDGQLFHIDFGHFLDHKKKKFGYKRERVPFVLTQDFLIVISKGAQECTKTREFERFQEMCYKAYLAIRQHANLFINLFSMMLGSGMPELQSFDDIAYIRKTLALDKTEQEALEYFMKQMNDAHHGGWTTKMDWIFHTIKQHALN
PI3-kinase p110-alpha/p85-alpha, sequence (P27986 whole entry): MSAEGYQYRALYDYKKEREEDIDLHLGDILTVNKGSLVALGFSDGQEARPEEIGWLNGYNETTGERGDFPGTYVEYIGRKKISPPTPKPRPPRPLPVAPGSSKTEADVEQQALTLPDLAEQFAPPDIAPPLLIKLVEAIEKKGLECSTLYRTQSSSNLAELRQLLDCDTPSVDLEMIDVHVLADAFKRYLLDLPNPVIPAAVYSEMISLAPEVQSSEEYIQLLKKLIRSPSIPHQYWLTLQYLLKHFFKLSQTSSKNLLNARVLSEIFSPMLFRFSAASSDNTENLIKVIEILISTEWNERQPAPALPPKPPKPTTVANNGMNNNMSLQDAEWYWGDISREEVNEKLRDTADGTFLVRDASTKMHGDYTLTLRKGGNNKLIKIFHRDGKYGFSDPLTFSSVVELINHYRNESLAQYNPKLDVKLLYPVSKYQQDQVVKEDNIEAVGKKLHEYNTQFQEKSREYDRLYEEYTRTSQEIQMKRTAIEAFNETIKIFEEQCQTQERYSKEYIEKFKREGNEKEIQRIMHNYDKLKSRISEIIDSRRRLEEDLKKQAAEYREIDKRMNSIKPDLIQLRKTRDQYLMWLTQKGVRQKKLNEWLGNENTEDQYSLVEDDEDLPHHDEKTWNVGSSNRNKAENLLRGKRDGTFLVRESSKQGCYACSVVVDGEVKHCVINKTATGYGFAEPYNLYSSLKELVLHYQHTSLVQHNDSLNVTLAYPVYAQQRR
PI3-kinase p110-alpha/p85-alpha, sequence (P42336 whole entry): as the sequence (P42336 whole entry, canonical isoform) above
PI3-kinase p110-delta/p85-alpha, sequence (P27986 whole entry, canonical isoform): as the sequence (P27986 whole entry) above
PI3-kinase p110-delta/p85-alpha, sequence (O00329 whole entry, canonical isoform): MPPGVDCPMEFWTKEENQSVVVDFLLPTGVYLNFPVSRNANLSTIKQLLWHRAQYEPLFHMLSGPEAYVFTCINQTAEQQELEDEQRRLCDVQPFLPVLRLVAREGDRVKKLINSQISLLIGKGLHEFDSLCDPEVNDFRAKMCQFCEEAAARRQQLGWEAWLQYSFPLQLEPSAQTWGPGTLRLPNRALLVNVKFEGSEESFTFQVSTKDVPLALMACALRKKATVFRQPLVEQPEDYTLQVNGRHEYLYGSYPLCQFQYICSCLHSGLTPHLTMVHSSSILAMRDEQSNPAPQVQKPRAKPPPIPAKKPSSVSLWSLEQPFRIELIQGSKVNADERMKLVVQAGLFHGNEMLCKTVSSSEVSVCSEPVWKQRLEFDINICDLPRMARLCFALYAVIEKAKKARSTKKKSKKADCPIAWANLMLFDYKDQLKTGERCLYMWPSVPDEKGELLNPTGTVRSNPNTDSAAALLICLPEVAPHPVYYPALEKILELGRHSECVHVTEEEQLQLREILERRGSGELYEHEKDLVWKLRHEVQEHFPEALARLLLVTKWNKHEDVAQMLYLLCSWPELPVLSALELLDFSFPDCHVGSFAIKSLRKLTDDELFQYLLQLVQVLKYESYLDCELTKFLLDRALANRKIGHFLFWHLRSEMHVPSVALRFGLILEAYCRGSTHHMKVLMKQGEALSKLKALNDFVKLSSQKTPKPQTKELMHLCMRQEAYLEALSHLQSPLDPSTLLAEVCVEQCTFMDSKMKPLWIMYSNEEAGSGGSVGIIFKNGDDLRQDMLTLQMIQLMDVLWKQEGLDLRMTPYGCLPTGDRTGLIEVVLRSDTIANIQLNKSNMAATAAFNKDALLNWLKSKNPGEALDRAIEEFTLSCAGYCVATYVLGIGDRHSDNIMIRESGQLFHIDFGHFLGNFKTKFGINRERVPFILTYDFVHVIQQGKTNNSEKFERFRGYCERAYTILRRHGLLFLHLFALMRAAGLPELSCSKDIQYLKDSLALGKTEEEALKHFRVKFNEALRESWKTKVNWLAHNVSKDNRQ
PI3K p110 beta/p85 alpha, sequence (P27986 whole entry): as the sequence (P27986 whole entry) above
PI3K p110 beta/p85 alpha, sequence (P42338 whole entry): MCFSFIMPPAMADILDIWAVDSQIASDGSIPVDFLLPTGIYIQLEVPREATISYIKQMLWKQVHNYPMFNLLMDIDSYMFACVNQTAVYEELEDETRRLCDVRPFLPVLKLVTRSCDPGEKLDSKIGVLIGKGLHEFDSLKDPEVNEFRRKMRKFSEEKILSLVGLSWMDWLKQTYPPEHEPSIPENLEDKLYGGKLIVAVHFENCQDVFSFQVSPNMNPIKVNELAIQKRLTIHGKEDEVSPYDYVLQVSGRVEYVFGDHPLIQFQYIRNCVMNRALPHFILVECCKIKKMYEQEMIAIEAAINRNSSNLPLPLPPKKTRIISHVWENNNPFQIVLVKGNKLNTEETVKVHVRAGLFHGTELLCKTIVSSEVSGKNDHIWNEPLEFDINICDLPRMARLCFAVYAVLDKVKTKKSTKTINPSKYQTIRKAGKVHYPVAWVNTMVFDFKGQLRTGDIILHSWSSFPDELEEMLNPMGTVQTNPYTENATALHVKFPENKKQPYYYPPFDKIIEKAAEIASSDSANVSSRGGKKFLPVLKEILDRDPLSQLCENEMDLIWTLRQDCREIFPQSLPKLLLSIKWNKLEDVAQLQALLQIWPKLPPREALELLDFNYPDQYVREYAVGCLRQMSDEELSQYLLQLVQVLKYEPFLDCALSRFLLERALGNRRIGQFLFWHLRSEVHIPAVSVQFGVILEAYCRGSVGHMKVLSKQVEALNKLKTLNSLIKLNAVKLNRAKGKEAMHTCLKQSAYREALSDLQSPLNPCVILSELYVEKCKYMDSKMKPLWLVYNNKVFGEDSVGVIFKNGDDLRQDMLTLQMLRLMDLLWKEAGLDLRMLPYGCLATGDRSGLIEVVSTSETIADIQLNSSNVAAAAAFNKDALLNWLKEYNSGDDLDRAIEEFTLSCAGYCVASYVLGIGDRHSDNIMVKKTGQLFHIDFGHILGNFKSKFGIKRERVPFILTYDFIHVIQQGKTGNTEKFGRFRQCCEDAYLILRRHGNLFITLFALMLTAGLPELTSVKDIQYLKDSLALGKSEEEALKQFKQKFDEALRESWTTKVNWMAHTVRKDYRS
Serine/threonine-protein kinase pim-2, sequence (Q9P1W9 whole entry): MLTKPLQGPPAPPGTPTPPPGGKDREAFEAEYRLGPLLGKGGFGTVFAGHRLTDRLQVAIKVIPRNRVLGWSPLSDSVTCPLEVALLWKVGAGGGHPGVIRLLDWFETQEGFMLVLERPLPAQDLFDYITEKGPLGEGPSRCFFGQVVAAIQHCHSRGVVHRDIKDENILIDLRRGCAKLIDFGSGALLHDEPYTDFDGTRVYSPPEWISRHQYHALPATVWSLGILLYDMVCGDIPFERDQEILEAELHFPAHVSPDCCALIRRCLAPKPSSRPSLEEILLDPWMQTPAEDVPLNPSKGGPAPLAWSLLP

COc1ncc2cc1NS(=O)(=O)c1cccc(c1)C(=O)NCc1cccc(c1)-c1ncnc3c1SC2=C3
IC50 [1]: 16.8 nM | IC50 [2]: 279 nM | IC50 [3]: > 10000 nM

COc1ncc2cc1NS(=O)(=O)c1cccc(c1)C(=O)NCc1cncc(c1)-c1ncnc3c1SC2=C3
IC50 [1]: 74.6 nM | IC50 [2]: 45.8 nM | IC50 [3]: > 10000 nM

COc1ncc2cc1NS(=O)(=O)c1cccc(c1)C(=O)NCc1csc(c1)-c1ncnc3c1SC2=C3
IC50 [1]: 28.9 nM | IC50 [2]: 13.1 nM | IC50 [3]: > 10000 nM

COc1ncc(-c2sc3c(-c4ccc(CNC=O)s4)ncnc3c2C)cc1NS(=O)(=O)c1ccccc1
IC50 [1]: 3.29 nM | IC50 [2]: > 10000 nM | IC50 [3]: 80.9 nM

COc1ncc2cc1NS(=O)(=O)c1cccc(c1)C(=O)NC[C@@H]1CCN(C1)c1ncnc3c1SC2=C3C
IC50 [1]: 3.08 nM | IC50 [2]: 122 nM | IC50 [3]: > 10000 nM

COc1ncc2cc1NS(=O)(=O)c1ccc(F)c(c1)C(=O)NCC1=CC=C(S1)c1ncnc3c1SC2=C3C
Ki [4]: 0.13 nM | EC50 [5]: 60 nM | clearance [6]: 1.05 mL/min/kg | IC50 [1]: 0.13 nM | IC50 [7]: 8.04 nM | EC50 (PI3K/mTOR (Homo sapiens)): < 1 nM | Ki [8]: 0.27 nM | Tmax [9]: 5 h | Ki [10]: 0.17 nM | inhibition (INH) [11]: Not Active | bioavailability [12]: 124% | IC50 [2]: 22.3 nM | half-life [13]: 14.6 h | Vd [14]: 0.26 L/kg | IC50 [3]: 74.5 nM | remaining at 0.5 h [15]: > 98% | half-life [16]: 2.96 h | Cmax [17]: 9370 ng/mL | Ki (PI3K p110 beta/p85 alpha): 0.31 nM | IC50 [18]: 5.75 nM | AUC(0-t) [19]: 11200 ng·h/mL | AUC(0-t) [20]: 99100 ng·h/mL

COc1ncc2cc1NS(=O)(=O)c1cccc(c1)C(=O)NCc1cc(ccn1)-c1ncnc3c1SC2=C3
IC50 [1]: 50.2 nM | IC50 [2]: 649 nM | IC50 [3]: > 10000 nM

COc1ncc2cc1NS(=O)(=O)c1cccc(c1)C(=O)NCC1=CC=C(S1)c1ncnc3c1SC2=C3
IC50 [1]: 17 nM | IC50 [2]: 12.9 nM | IC50 [3]: 5700 nM

COc1ncc2cc1NS(=O)(=O)c1cccc(c1)C(=O)NCCn1cc(cn1)-c1ncnc3c1SC2=C3
IC50 [1]: 58.3 nM | IC50 [2]: 254 nM | IC50 [3]: > 10000 nM

COc1ncc2cc1NS(=O)(=O)c1cccc(c1)C(=O)NCCn1cc(cn1)-c1ncnc3c1SC2=C3C
IC50 [1]: 0.43 nM | IC50 [2]: 178 nM | IC50 [3]: 197 nM

COc1ncc2cc1NS(=O)(=O)c1cccc(c1)C(=O)NCc1cncc(c1)-c1ncnc3c1SC2=C3C
IC50 [1]: 19 nM | IC50 [2]: 42.9 nM | IC50 [3]: 175 nM

COc1ncc2cc1NS(=O)(=O)c1cccc(c1)C(=O)NCc1cc(cs1)-c1ncnc3c1SC2=C3
IC50 [1]: 13.7 nM | IC50 [2]: 154 nM | IC50 [3]: > 10000 nM

COc1ncc2cc1NS(=O)(=O)c1cccc(c1)C(=O)NCC1=CC=C(S1)c1ncnc3c1SC2=C3C
Ki [4]: 0.08 nM | EC50 [5]: 34 nM | AUC(0-t) [21]: 16600 ng·h/mL | remaining at 0.5 h [22]: 90% | IC50 [1]: 0.23 nM | IC50 [7]: 13.3 nM | half-life [23]: 23.4 h | EC50 (PI3K/mTOR (Homo sapiens)): < 1 nM | Ki [8]: 0.25 nM | Vd [24]: 0.31 L/kg | remaining at 0.5 h [25]: 87% | AUC(0-t) [26]: 58200 ng·h/mL | Ki [10]: 0.44 nM | inhibition (INH) [11]: Not Active | clearance [27]: 1 mL/min/kg | Tmax [28]: 0.25 h | IC50 [2]: 18.1 nM | bioavailability [29]: 35.1% | IC50 [3]: 138 nM | remaining at 0.5 h [15]: > 98% | Ki (PI3K p110 beta/p85 alpha): 0.37 nM | IC50 [18]: 4.39 nM | half-life [30]: 3.66 h | IC50 (Cytochrome P450 2C9): 4610 nM

COc1ccc2cc1C(=O)NCC1=CC=C(S1)c1ncnc3c1SC(=C3)c1cnc(OC)c(c1)NS2(=O)=O
IC50 [1]: 6.91 nM | IC50 [2]: 65.7 nM | IC50 [3]: 5570 nM

COc1ncc2cc1NS(=O)(=O)c1cccc(c1)C(=O)NCC1=CC=C(O1)c1ncnc3c1SC2=C3
IC50 [1]: 381 nM | IC50 [2]: 247 nM | IC50 [3]: > 10000 nM

COc1ncc2cc1NS(=O)(=O)c1cccc(c1)C(=O)NCC1=C(C)C=C(S1)c1ncnc3c1SC2=C3
IC50 [1]: 7.4 nM | IC50 [2]: 43.8 nM | IC50 [3]: > 10000 nM

COc1ncc2cc1NS(=O)(=O)c1cccc(c1)C(=O)NC[C@H]1CCN(C1)c1ncnc3c1SC2=C3C
IC50 [1]: 3.15 nM | IC50 [2]: 44 nM | IC50 [3]: > 10000 nM

COc1ncc2cc1NS(=O)(=O)c1ccc(F)c(c1)C(=O)NCC1=CC=C(S1)c1ncnc3c1SC2=C3
IC50 [1]: 6.34 nM | IC50 [2]: 14.6 nM | IC50 [3]: 2100 nM

COc1ncc2cc1NS(=O)(=O)c1ccc(Cl)c(c1)C(=O)NCC1=CC=C(S1)c1ncnc3c1SC2=C3
IC50 [1]: 6.28 nM | IC50 [2]: 11.1 nM | IC50 [3]: > 10000 nM

COc1ncc(-c2sc3c(-c4cccs4)ncnc3c2C)cc1NS(=O)(=O)c1ccccc1
IC50 [1]: 36.2 nM | IC50 [2]: > 10000 nM | IC50 [3]: > 1000 nM

COc1ncc2cc1NS(=O)(=O)c1cccc(c1)C(=O)NC[C@@H]1CN(CCO1)c1ncnc3c1SC2=C3C
IC50 [1]: 0.66 nM | IC50 [2]: 39.1 nM | IC50 [3]: 2030 nM

COc1ncc2cc1NS(=O)(=O)c1cccc(c1)C(=O)NCc1nc(cs1)-c1ncnc3c1SC2=C3
IC50 [1]: 123 nM | IC50 [2]: > 10000 nM | IC50 [3]: > 10000 nM

CNC(=O)c1cccc(S(=O)(=O)Nc2cc(-c3sc4c(-c5cccs5)ncnc4c3C)cnc2OC)c1
IC50 [1]: 6.72 nM | IC50 [2]: > 10000 nM | IC50 [3]: 604 nM
